Measured values from ChEMBL document CHEMBL2331552, “Identification of RO4597014, a Glucokinase Activator Studied in the Clinic for the Treatment of Type 2 Diabetes” (ACS Med Chem Lett, 2013).
Values after ≈ are worked out from the molar mass of the structure shown. One block for each molecule: values may come before it.

Key:
[1] = Dissociation constant, pKa of the compound; format: physicochemical
[2] = Cmax in dog at 30 mg/kg, po; format: ADME, organism-based, Canis lupus familiaris; design: dose 30 mg/kg, route oral; settings: in vivo
[3] = AUC (0 to infinity) in C57Bl/6J mouse at 30 mg/kg, po; format: ADME, organism-based; design: time infinity, dose 30 mg/kg, route oral; settings: plasma
[4] = target: T1, Hexokinase-4 (Homo sapiens) (UniProt P35557); assay: Activation of human recombinant glucokinase using glucose as substrate
T1 sequence (whole entry): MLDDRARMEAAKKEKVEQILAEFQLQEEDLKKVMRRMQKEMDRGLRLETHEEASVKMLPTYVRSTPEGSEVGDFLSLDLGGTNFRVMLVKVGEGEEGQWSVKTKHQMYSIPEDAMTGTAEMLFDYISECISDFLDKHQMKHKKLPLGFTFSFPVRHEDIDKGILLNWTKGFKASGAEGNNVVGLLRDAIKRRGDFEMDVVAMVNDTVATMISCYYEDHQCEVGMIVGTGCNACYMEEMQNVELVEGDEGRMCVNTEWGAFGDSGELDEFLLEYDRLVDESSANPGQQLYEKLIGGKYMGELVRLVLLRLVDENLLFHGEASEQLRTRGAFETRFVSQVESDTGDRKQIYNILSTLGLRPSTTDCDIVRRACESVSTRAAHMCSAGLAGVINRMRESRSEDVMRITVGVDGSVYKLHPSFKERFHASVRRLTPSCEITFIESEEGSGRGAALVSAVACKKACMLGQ
Procedure, shortened: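 Recombinant human GK was run across a range of glucose concentrations with varied activator levels. Vmax and the glucose SC0.5 (concentration reaching half Vmax) were derived.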

[5] = Fraction unbound in human plasma; format: ADME, cell-free
[6] = AUC (0 to infinity) in dog at 10 mg/kg, iv; format: ADME, organism-based, Canis lupus familiaris; design: time infinity, dose 10 mg/kg, route intravenous; settings: plasma
[7] = Volume of distribution at steady state in dog at 10 mg/kg, iv; format: ADME, organism-based, Canis lupus familiaris; design: dose 10 mg/kg, route intravenous; settings: in vivo, read-out: Vdss
Mus musculus [8] = assay: Antidiabetic activity in po dosed diet induced obese C57Bl/6J mouse assessed as lowering blood glucose level; format: functional, organism-based
Procedure, shortened: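 Diet-induced obese C57Bl/6J mice were used: 6 months old, 4 months on high-fat diet, n = 9 per dose. Oral doses were 7.5, 15 and 30 mg/kg, with glucose followed at 2 and 4 h post-dose. The dose giving 25% glucose lowering (ED25) was reported.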

Mus musculus [9] = assay: Antidiabetic activity in C57Bl/6J mouse assessed as change in blood glucose level at 50 mg/kg, po after 4 hrs relative to vehicle-treated control; format: functional
Procedure, shortened: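 C57Bl/6J mice, 2 months old, n = 6 per group, fasted 2 h, received 50 mg/kg orally or vehicle. Blood was sampled at 2, 4, 6 and 8 h after dosing. The recorded value is % blood glucose change versus vehicle at 4 h.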

[10] = Apparent permeability of the compound across human Caco2 cells; format: ADME, cell-based; settings: Caco-2
Liver microsomes = assay: Covalent binding to human liver microsomes after 30 mins in presence of NADPH per mg of protein; format: ADME, Microsome; settings: 0.5 h
Procedure, shortened: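 Covalent binding to human liver microsomes was measured with NADPH over 30 min. It is expressed per mg protein.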

[11] = Lipophilicity, log D of the compound at pH 7.4; format: physicochemical; settings: buffer
Mus musculus [12] = assay: Antidiabetic activity in po dosed diet induced obese C57Bl/6J mouse assessed as reduction in blood glucose level after 2 to 4 hrs; format: functional
Procedure, shortened: (§1)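 Diet-induced obese C57Bl/6J mice were used: 6 months old, on high-fat diet for 4 months, n = 9 per dose. Oral doses were 7.5, 15 and 30 mg/kg. Basal blood glucose lowering was read at 2 and 4 h post-dose.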

[13] = Metabolic stability in human hepatocytes after 3 hrs by LC-MS/MS analysis; format: ADME, cell-based, Hepatocyte; settings: read-out: Stability
Mus musculus [14] = assay: Antidiabetic activity in diet induced obese C57Bl/6J mouse assessed as reduction in blood glucose level at 15 mg/kg, po after 2 to 4 hrs; format: functional; design: scale not given: the % may be the effect or the level left; procedure, shortened: as §1
[15] = Oral bioavailability in dog at 30 mg/kg; format: ADME, organism-based, Canis lupus familiaris; settings: in vivo
[16] = Cmax in C57Bl/6J mouse at 30 mg/kg, po; format: ADME, organism-based; design: dose 30 mg/kg, route oral; settings: in vivo
[17] = target: T1, Hexokinase-4 (Homo sapiens); assay: Activation of glucokinase (unknown origin) using glucose as substrate assessed as stimulation concentration required to achieve 150% activity relative to control
Procedure, shortened: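 Read-out is the compound concentration giving GK activity 150% of control (SC1.5). Values are means of at least three independent assays. Assay CV averaged 15%.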

hERG (KCNH2) = hERG (KCNH2) (Homo sapiens, UniProt Q12809); assay: Inhibition of human ERG channel at 10 uM by patch clamp method
Sequence of hERG (KCNH2) (Q12809 whole entry): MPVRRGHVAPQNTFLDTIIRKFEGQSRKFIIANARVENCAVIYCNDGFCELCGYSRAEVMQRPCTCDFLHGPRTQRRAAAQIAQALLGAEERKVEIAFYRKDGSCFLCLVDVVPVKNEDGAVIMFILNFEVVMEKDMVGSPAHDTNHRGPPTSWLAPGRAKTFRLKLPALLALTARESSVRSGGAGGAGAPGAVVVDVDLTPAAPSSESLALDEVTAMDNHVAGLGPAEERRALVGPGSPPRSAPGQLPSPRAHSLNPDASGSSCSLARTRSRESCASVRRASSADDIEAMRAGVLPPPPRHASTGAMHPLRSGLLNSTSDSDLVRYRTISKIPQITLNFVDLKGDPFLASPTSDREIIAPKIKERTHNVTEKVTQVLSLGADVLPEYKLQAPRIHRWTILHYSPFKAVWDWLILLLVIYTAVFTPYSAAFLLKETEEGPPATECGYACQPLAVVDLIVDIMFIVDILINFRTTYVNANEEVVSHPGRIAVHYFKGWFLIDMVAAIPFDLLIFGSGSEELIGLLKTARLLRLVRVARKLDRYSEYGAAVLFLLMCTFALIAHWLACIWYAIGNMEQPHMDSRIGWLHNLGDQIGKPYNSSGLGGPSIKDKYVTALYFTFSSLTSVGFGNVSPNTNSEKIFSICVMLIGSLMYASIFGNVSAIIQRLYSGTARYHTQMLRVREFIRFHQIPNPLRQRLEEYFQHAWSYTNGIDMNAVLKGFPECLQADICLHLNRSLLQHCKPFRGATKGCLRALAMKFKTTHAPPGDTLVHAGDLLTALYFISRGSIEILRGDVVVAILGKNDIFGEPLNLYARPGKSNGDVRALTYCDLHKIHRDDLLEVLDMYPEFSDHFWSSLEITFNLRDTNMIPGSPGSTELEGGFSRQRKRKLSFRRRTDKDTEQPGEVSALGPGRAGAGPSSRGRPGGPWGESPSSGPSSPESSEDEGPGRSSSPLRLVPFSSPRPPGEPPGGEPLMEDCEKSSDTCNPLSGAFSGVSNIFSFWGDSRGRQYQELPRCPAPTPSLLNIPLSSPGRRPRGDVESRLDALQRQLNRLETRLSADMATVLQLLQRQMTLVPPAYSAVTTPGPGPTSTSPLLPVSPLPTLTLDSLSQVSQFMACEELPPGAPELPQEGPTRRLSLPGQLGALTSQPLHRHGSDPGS

[18] = Tmax in C57Bl/6J mouse at 30 mg/kg, po; format: ADME, organism-based; design: dose 30 mg/kg, route oral; settings: in vivo
[19] = Clearance in C57Bl/6J mouse at 10 mg/kg, iv; format: ADME, organism-based; design: dose 10 mg/kg, route intravenous; settings: in vivo
[20] = Solubility of the compound at pH 7.4; format: physicochemical; settings: buffer
[21] = Tmax in dog at 30 mg/kg, po; format: ADME, organism-based, Canis lupus familiaris; design: dose 30 mg/kg, route oral; settings: in vivo
[22] = AUC (0 to infinity) in dog at 30 mg/kg, po; format: ADME, organism-based, Canis lupus familiaris; design: time infinity, dose 30 mg/kg, route oral; settings: plasma
Mus musculus [23] = assay: Antidiabetic activity in diet induced obese C57Bl/6J mouse assessed as reduction in blood glucose level at 30 mg/kg, po after 2 to 4 hrs; format: functional; design: scale not given: the % may be the effect or the level left; procedure, shortened: as §1
[24] = Volume of distribution at steady state in C57Bl/6J mouse at 10 mg/kg, iv; format: ADME, organism-based; design: dose 10 mg/kg, route intravenous; settings: in vivo, read-out: Vdss
[25] = Inhibition of cytochrome P450 (unknown origin); format: ADME, Homo sapiens
Procedure, shortened: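 IC50 was measured against 7 CYP isoforms.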

[26] = AUC (0 to infinity) in C57Bl/6J mouse at 10 mg/kg, iv; format: ADME, organism-based; design: time infinity, dose 10 mg/kg, route intravenous; settings: plasma
[27] = Oral bioavailability in C57Bl/6J mouse at 30 mg/kg; format: ADME, organism-based; settings: in vivo
[28] = Clearance in dog at 10 mg/kg, iv; format: ADME, organism-based, Canis lupus familiaris; design: dose 10 mg/kg, route intravenous; settings: in vivo
[29] = target: Voltage-gated inwardly rectifying potassium channel KCNH2 (Homo sapiens, UniProt Q12809); assay: Inhibition of human ERG channel
Sequence of Voltage-gated inwardly rectifying potassium channel KCNH2 (Q12809 whole entry): as above
Procedure, shortened: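 hERG potassium channel current was measured by patch clamp at varied concentrations. IC50 was taken from the concentration-dependent inhibition.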

Compound: CS(=O)(=O)c1ccc([C@@H](CC2CCCC2)C(=O)Nc2cnc([C@H](O)CO)cn2)cc1Cl
- pKa [1]: 11.4
- Cmax [2]: 3790 ng/mL
- AUC(0-inf) [3]: 12100 ng·h/mL
- Activity [4]: Dose-dependent effect
- fraction unbound [5]: 0.1
- AUC(0-inf) [6]: 21600 ng·h/mL
- Vd [7]: 1.69 L/kg
- Activity (Mus musculus [8]): Dose-dependent effect
- Activity (Mus musculus [9]): -44%
- Papp [10]: 3.36 ×10⁻⁶ cm/s
- Activity (Liver microsomes): 33 pmol
- logD [11]: 2.7
- ED25 (Mus musculus [12]): 10 mg/kg
- remaining at 3 h [13]: 95%
- Activity (Mus musculus [14]): 32%
- bioavailability [15]: 84%
- Cmax [16]: 1310 ng/mL
- Activity [17]: 0.26 µM
- inhibition at 10 µM (hERG (KCNH2)): 22%
- Tmax [18]: 4 h
- clearance [19]: 20.8 mL/min/kg
- solubility [20]: 170 µg/mL (≈ 363 µM)
- Tmax [21]: 7.3 h
- AUC(0-inf) [22]: 54500 ng·h/mL
- Activity (Mus musculus [23]): 45%
- Vd [24]: 1.44 L/kg
- IC50 [25]: > 30 µM
- AUC(0-inf) [26]: 8010 ng·h/mL
- bioavailability [27]: 50.3%
- clearance [28]: 8 mL/min/kg
- IC50 [29]: 70 µM

Compound: COc1cc(C(CC2CCCC2)C(=O)Nc2cnccn2)ccc1S(C)(=O)=O (stereo not given)
- Activity [17]: 1.9 µM
- inhibition at 10 µM (hERG (KCNH2)): 36%

Compound: CC(C)(O)C#Cc1cnc(NC(=O)[C@H](CC2CCCC2)c2ccc(S(C)(=O)=O)c(Cl)c2)cn1
- Activity (Mus musculus [9]): -48%
- Activity [17]: 0.056 µM

Compound: C/C(=N/O)c1cnc(NC(=O)[C@H](CC2CCCC2)c2ccc(S(C)(=O)=O)c(Cl)c2)cn1
- Activity (Mus musculus [9]): -43%
- Activity [17]: 0.059 µM
- inhibition at 10 µM (hERG (KCNH2)): 73%

Compound: CS(=O)(=O)c1ccc([C@@H](CC2CCCC2)C(=O)Nc2cnc(C#CC3(O)CCOCC3)cn2)cc1Cl
- Activity (Mus musculus [9]): -45%
- Activity [17]: 0.075 µM

Compound: CS(=O)(=O)c1ccc([C@@H](CC2CCCC2)C(=O)Nc2cnccn2)cc1Cl
- Activity (Mus musculus [9]): -53%
- Activity [17]: 0.11 µM

Compound: CS(=O)(=O)c1ccc([C@@H](CC2CCCC2)C(=O)Nc2cnc(/C(N)=N\O)cn2)cc1Cl
- Activity (Mus musculus [9]): -53%
- Activity [17]: 0.037 µM
- inhibition at 10 µM (hERG (KCNH2)): 50%

Compound: CS(=O)(=O)Cc1cnc(NC(=O)[C@H](CC2CCCC2)c2ccc(S(C)(=O)=O)c(Cl)c2)cn1
- Activity (Mus musculus [9]): -39%
- Activity [17]: 0.26 µM

Compound: CS(=O)(=O)c1ccc([C@@H](CC2CCCC2)C(=O)Nc2cnc(OC[C@H](O)CO)cn2)cc1Cl
- Activity (Mus musculus [9]): -38%
- Activity [17]: 0.19 µM

Compound: CSc1cnc(NC(=O)[C@H](CC2CCCC2)c2ccc(S(C)(=O)=O)c(Cl)c2)cn1
- Activity (Mus musculus [9]): -26%
- Activity [17]: 0.054 µM

Compound: CS(=O)(=O)c1ccc([C@@H](CC2CCCC2)C(=O)Nc2cnc(OC[C@@H](O)CO)cn2)cc1Cl
- Activity (Mus musculus [9]): -29%
- Activity [17]: 0.3 µM

Compound: CS(=O)(=O)c1ccc(C(CC2CCOCC2)C(=O)Nc2cnccn2)cc1Cl (stereo not given)
- Activity (Mus musculus [9]): -5.6%
- Activity [17]: 1.4 µM
- inhibition at 10 µM (hERG (KCNH2)): 8.1%

Now from value to molecule, other results behind:

- Activity [17]: 0.14 µM
Compound: COCC#Cc1cnc(NC(=O)[C@H](CC2CCCC2)c2ccc(S(C)(=O)=O)c(Cl)c2)cn1
- Activity (Mus musculus [9]): -49%
- inhibition at 10 µM (hERG (KCNH2)): 53%

- Activity [17]: 1.1 µM
Compound: CS(=O)(=O)c1ccc([C@@H](CC2CCCC2)C(=O)Nc2cnc([C@@H](O)CO)cn2)cc1Cl
- Activity (Mus musculus [9]): -35%
- inhibition at 10 µM (hERG (KCNH2)): 21%

- Activity [17]: 0.13 µM
Compound: CS(=O)(=O)c1ccc([C@@H](CC2CCCC2)C(=O)Nc2cnc(CCC3(O)CCOCC3)cn2)cc1Cl
- Activity (Mus musculus [9]): -43%
- inhibition at 10 µM (hERG (KCNH2)): 40%

- Activity [17]: 0.31 µM
Compound: CC(C)(O)[C@@H](O)c1cnc(NC(=O)[C@H](CC2CCCC2)c2ccc(S(C)(=O)=O)c(Cl)c2)cn1
- Activity (Mus musculus [9]): -44%

- Activity [17]: 3.6 µM
Compound: CS(=O)(=O)c1ccc(C(CC2CCOC2)C(=O)Nc2cnccn2)cc1Cl (stereo not given)

- Activity [17]: 0.11 µM
Compound: CN(C)CC#Cc1cnc(NC(=O)[C@H](CC2CCCC2)c2ccc(S(C)(=O)=O)c(Cl)c2)cn1
- Activity (Mus musculus [9]): -46%
- inhibition at 10 µM (hERG (KCNH2)): 86%

- Activity [17]: 0.4 µM
Compound: C[S+]([O-])c1cnc(NC(=O)[C@H](CC2CCCC2)c2ccc(S(C)(=O)=O)c(Cl)c2)cn1 (stereo not given in full)
- Activity (Mus musculus [9]): -26%
- inhibition at 10 µM (hERG (KCNH2)): 27%

- Activity [17]: 0.022 µM
Compound: CS(=O)(=O)c1ccc([C@@H](CC2CCCC2)C(=O)Nc2cnc(C#CCO)cn2)cc1Cl
- Activity (Mus musculus [9]): -46%
- inhibition at 10 µM (hERG (KCNH2)): 46%

- Activity [17]: 0.41 µM
Compound: CS(=O)(=O)c1ccc([C@@H](CC2CCCC2)C(=O)Nc2cnc(C(=O)NO)cn2)cc1Cl
- Activity (Mus musculus [9]): -14%
- inhibition at 10 µM (hERG (KCNH2)): 37%
